Here are results for five molecules from ChEMBL document CHEMBL1152293, “Discovery of novel, potent and bioavailable proline-urea based macrocyclic HCV NS3/4A protease inhibitors” (Bioorg Med Chem Lett, 2008).

Some results are limits rather than exact numbers.

Target in the first data set: not listed separately
The data set can be described thus: Inhibition of full length HCV NS3/4A protease. More on the design: species or system Hepacivirus hominis. The conditions noted are these: read-out: Ki.
`COc1ccc2c(O[C@@H]3C[C@H]4C(=O)N[C@]5(C(=O)NS(=O)(=O)C6CC6)C[C@H]5/C=C\CCCCCNC(=O)N4C3)cc(-c3ccccc3)nc2c1`: the Ki is 0.24 nM.

With `COc1ccc2c(O[C@@H]3C[C@H]4C(=O)N[C@]5(C(=O)NS(=O)(=O)C6(C)CC6)C[C@H]5/C=C\CCCCCNC(=O)N4C3)cc(-c3nc(C(C)C)cs3)nc2c1Cl`, the Ki amounted to 0.1 nM.

As for `COc1ccc2c(O[C@@H]3C[C@H]4C(=O)N[C@]5(C(=O)NS(=O)(=O)C6(C)CC6)C[C@H]5/C=C\CCCCCNC(=O)N4C3)cc(-c3nc(C(C)C)cs3)nc2c1`, the Ki came to 0.1 nM.

With `COc1ccc2c(O[C@@H]3C[C@H]4C(=O)N[C@]5(C(=O)NS(=O)(=O)C6CC6)C[C@H]5/C=C\CCCCCN(C)C(=O)N4C3)cc(-c3ccccc3)nc2c1`, the Ki was 10 nM.

`COc1ccc2c(O[C@@H]3C[C@H]4C(=O)N[C@]5(C(=O)NS(=O)(=O)C6CC6)C[C@H]5/C=C\CCCCN(C)C(=O)N4C3)cc(-c3nc(C(C)C)cs3)nc2c1`: the Ki is 0.45 nM.

System in the next data set: not listed separately
The data set can be described thus: Cytotoxicity against human HuH7 cells. In kind it is cell-based, Huh-7. The conditions noted are these: Huh-7 cells.
`COc1ccc2c(O[C@@H]3C[C@H]4C(=O)N[C@]5(C(=O)NS(=O)(=O)C6(C)CC6)C[C@H]5/C=C\CCCCCNC(=O)N4C3)cc(-c3nc(C(C)C)cs3)nc2c1` returned a CC50 greater than 50000 nM.

The same data set, now with this note: huh-7.
In the case of `COc1ccc2c(O[C@@H]3C[C@H]4C(=O)N[C@]5(C(=O)NS(=O)(=O)C6(C)CC6)C[C@H]5/C=C\CCCCCNC(=O)N4C3)cc(-c3nc(C(C)C)cs3)nc2c1`, the Activity entry is listed as “Non-toxic”.

For another data set, the system named is Hepatitis C virus. The data set can be described thus: Antiviral activity against HCV infected in human Huh7 cells after 48 hrs by luciferase based replicon assay. In kind it is functional, organism-based, Hepacivirus hominis. The settings on record: Huh-7, 48 h.
`COc1ccc2c(O[C@@H]3C[C@H]4C(=O)N[C@]5(C(=O)NS(=O)(=O)C6CC6)C[C@H]5/C=C\CCCCCNC(=O)N4C3)cc(-c3ccccc3)nc2c1` came in with an EC50 of 15 nM.

`COc1ccc2c(O[C@@H]3C[C@H]4C(=O)N[C@]5(C(=O)NS(=O)(=O)C6(C)CC6)C[C@H]5/C=C\CCCCCNC(=O)N4C3)cc(-c3nc(C(C)C)cs3)nc2c1Cl` registered an EC50 of 4 nM.

Molecule `COc1ccc2c(O[C@@H]3C[C@H]4C(=O)N[C@]5(C(=O)NS(=O)(=O)C6(C)CC6)C[C@H]5/C=C\CCCCCNC(=O)N4C3)cc(-c3nc(C(C)C)cs3)nc2c1` yielded an EC50 of 4.5 nM.

The molecule `COc1ccc2c(O[C@@H]3C[C@H]4C(=O)N[C@]5(C(=O)NS(=O)(=O)C6CC6)C[C@H]5/C=C\CCCCCN(C)C(=O)N4C3)cc(-c3ccccc3)nc2c1` gave an EC50 of 4500 nM.

For the molecule `COc1ccc2c(O[C@@H]3C[C@H]4C(=O)N[C@]5(C(=O)NS(=O)(=O)C6CC6)C[C@H]5/C=C\CCCCN(C)C(=O)N4C3)cc(-c3nc(C(C)C)cs3)nc2c1`, the EC50 was 26 nM.

System in the next data set: not listed separately
The data set can be described thus: Clearance in Sprague-Dawley rat at 2 mg/kg, iv. It is filed as ADME, organism-based. The conditions noted are these: in vivo. More on the design: dose 2 mg/kg, route intravenous. The gist of the method:
(§1)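 Male Sprague–Dawley rats (n = 2 per route) received a single intravenous dose of 2 mg/kg or an oral dose of 10 mg/kg in 50% PEG-400 in water. Plasma levels were averaged, and PK parameters were calculated. Bioavailability was derived from the iv and oral arms.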
Consider `COc1ccc2c(O[C@@H]3C[C@H]4C(=O)N[C@]5(C(=O)NS(=O)(=O)C6(C)CC6)C[C@H]5/C=C\CCCCCNC(=O)N4C3)cc(-c3nc(C(C)C)cs3)nc2c1`, for which the clearance was 9.83 mL/min/kg.

Turning to `COc1ccc2c(O[C@@H]3C[C@H]4C(=O)N[C@]5(C(=O)NS(=O)(=O)C6CC6)C[C@H]5/C=C\CCCCN(C)C(=O)N4C3)cc(-c3nc(C(C)C)cs3)nc2c1`, the clearance was 27.5 mL/min/kg.

System in the next data set: not listed separately
Briefly: Volume of distribution in Sprague-Dawley rat at 2 mg/kg, iv. It is filed as ADME, organism-based. The conditions noted are these: in vivo. More on the design: dose 2 mg/kg, route intravenous. In outline:
as §1
Molecule `COc1ccc2c(O[C@@H]3C[C@H]4C(=O)N[C@]5(C(=O)NS(=O)(=O)C6CC6)C[C@H]5/C=C\CCCCN(C)C(=O)N4C3)cc(-c3nc(C(C)C)cs3)nc2c1` gave a Vd of 4.5 L/kg.

System in a further data set: not listed separately
The data set can be described thus: AUC in Sprague-Dawley rat at 2 mg/kg, iv. More on the design: dose 2 mg/kg, route intravenous. It is filed as ADME, organism-based. The settings on record: plasma. The gist of the method:
as §1
In the case of `COc1ccc2c(O[C@@H]3C[C@H]4C(=O)N[C@]5(C(=O)NS(=O)(=O)C6CC6)C[C@H]5/C=C\CCCCN(C)C(=O)N4C3)cc(-c3nc(C(C)C)cs3)nc2c1`, the AUC was found to be 1.65 µM·h.

System in the next data set: not listed separately
The data set can be described thus: AUC in Sprague-Dawley rat at 10 mg/kg, po. It is filed as ADME, organism-based. The settings on record: plasma. More on the design: dose 10 mg/kg, route oral. The gist of the method: as §1
Consider `COc1ccc2c(O[C@@H]3C[C@H]4C(=O)N[C@]5(C(=O)NS(=O)(=O)C6CC6)C[C@H]5/C=C\CCCCN(C)C(=O)N4C3)cc(-c3nc(C(C)C)cs3)nc2c1`, for which the AUC amounted to 3.12 µM·h.

System in another data set: not listed separately
Briefly: Cmax in Sprague-Dawley rat at 10 mg/kg, po. It is filed as ADME, organism-based. More on the design: dose 10 mg/kg, route oral. The conditions noted are these: in vivo. The gist of the method:
as §1
Turning to `COc1ccc2c(O[C@@H]3C[C@H]4C(=O)N[C@]5(C(=O)NS(=O)(=O)C6(C)CC6)C[C@H]5/C=C\CCCCCNC(=O)N4C3)cc(-c3nc(C(C)C)cs3)nc2c1`, the Cmax was determined as 1710 nM.

As to `COc1ccc2c(O[C@@H]3C[C@H]4C(=O)N[C@]5(C(=O)NS(=O)(=O)C6CC6)C[C@H]5/C=C\CCCCN(C)C(=O)N4C3)cc(-c3nc(C(C)C)cs3)nc2c1`, the concentration peaked (Cmax) at 730 nM.

System in the next data set: not listed separately
The data set can be described thus: Tmax in Sprague-Dawley rat at 10 mg/kg, po. In kind it is ADME, organism-based. More on the design: dose 10 mg/kg, route oral. The settings on record: in vivo. In outline: as §1
Regarding `COc1ccc2c(O[C@@H]3C[C@H]4C(=O)N[C@]5(C(=O)NS(=O)(=O)C6CC6)C[C@H]5/C=C\CCCCN(C)C(=O)N4C3)cc(-c3nc(C(C)C)cs3)nc2c1`, the Tmax stood at 1.25 h.

System in another data set: not listed separately
Briefly: Half life in Sprague-Dawley rat at 10 mg/kg, po. In kind it is ADME, organism-based. More on the design: dose 10 mg/kg, route oral. The settings on record: in vivo. The gist of the method:
as §1
As to `COc1ccc2c(O[C@@H]3C[C@H]4C(=O)N[C@]5(C(=O)NS(=O)(=O)C6CC6)C[C@H]5/C=C\CCCCN(C)C(=O)N4C3)cc(-c3nc(C(C)C)cs3)nc2c1`, the half-life is 2.55 h.

System in a further data set: not listed separately
Briefly: Oral bioavailability in Sprague-Dawley rat at 10 mg/kg. It is filed as ADME, organism-based. The settings on record: in vivo. The gist of the method: as §1
In the case of `COc1ccc2c(O[C@@H]3C[C@H]4C(=O)N[C@]5(C(=O)NS(=O)(=O)C6(C)CC6)C[C@H]5/C=C\CCCCCNC(=O)N4C3)cc(-c3nc(C(C)C)cs3)nc2c1`, the bioavailability was 54%.

`COc1ccc2c(O[C@@H]3C[C@H]4C(=O)N[C@]5(C(=O)NS(=O)(=O)C6CC6)C[C@H]5/C=C\CCCCN(C)C(=O)N4C3)cc(-c3nc(C(C)C)cs3)nc2c1` registered a bioavailability of 37%.

System in another data set: not listed separately
The data set can be described thus: Apparent permeability across apical to basolateral side in human Caco-2 cells. In kind it is ADME, cell-based.
Conditions: not given
On to `COc1ccc2c(O[C@@H]3C[C@H]4C(=O)N[C@]5(C(=O)NS(=O)(=O)C6(C)CC6)C[C@H]5/C=C\CCCCCNC(=O)N4C3)cc(-c3nc(C(C)C)cs3)nc2c1Cl`, for which the Papp A→B turned out to be 29 ×10⁻⁶ cm/s.

As to `COc1ccc2c(O[C@@H]3C[C@H]4C(=O)N[C@]5(C(=O)NS(=O)(=O)C6(C)CC6)C[C@H]5/C=C\CCCCCNC(=O)N4C3)cc(-c3nc(C(C)C)cs3)nc2c1`, the Papp A→B stood at 30 ×10⁻⁶ cm/s.

System in another data set: not listed separately
Briefly: Metabolic stability in rat liver microsomes at 5 uM after 15 mins. It is filed as ADME, Microsome.
Conditions: not given
The gist of the method: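 Rat liver microsomes at 1 mg protein/mL were incubated with 5 μM test compound at 37 °C for 15 min. Stability is expressed as % of compound metabolized.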
Regarding `COc1ccc2c(O[C@@H]3C[C@H]4C(=O)N[C@]5(C(=O)NS(=O)(=O)C6(C)CC6)C[C@H]5/C=C\CCCCCNC(=O)N4C3)cc(-c3nc(C(C)C)cs3)nc2c1Cl`, the metabolized at 0.25 h, 5 µM was 21%.

The molecule `COc1ccc2c(O[C@@H]3C[C@H]4C(=O)N[C@]5(C(=O)NS(=O)(=O)C6(C)CC6)C[C@H]5/C=C\CCCCCNC(=O)N4C3)cc(-c3nc(C(C)C)cs3)nc2c1` gave a metabolized at 0.25 h, 5 µM of 89%.

System in another data set: not listed separately
The data set can be described thus: Bioavailability in Sprague-Dawley rat at 2 mg/kg, iv and 10 mg/kg, po. It is filed as ADME, organism-based. The settings on record: in vivo. In outline:
as §1
In turn, `COc1ccc2c(O[C@@H]3C[C@H]4C(=O)N[C@]5(C(=O)NS(=O)(=O)C6(C)CC6)C[C@H]5/C=C\CCCCCNC(=O)N4C3)cc(-c3nc(C(C)C)cs3)nc2c1` had a bioavailability of 54%.

System in another data set: not listed separately
The data set can be described thus: Selectivity index, ratio of CC50 for human Huh7 cells to EC50 for HCV. More on the design: species or system Huh-7.
Conditions: not given
As for `COc1ccc2c(O[C@@H]3C[C@H]4C(=O)N[C@]5(C(=O)NS(=O)(=O)C6(C)CC6)C[C@H]5/C=C\CCCCCNC(=O)N4C3)cc(-c3nc(C(C)C)cs3)nc2c1`, the “Selectivity Index” value was greater than 10000.

System in the next data set: not listed separately
Briefly: Ratio of drug level in liver to plasma of Sprague-Dawley rat at 10 mg/kg, po after 6 hrs.
Conditions: not given
On to `COc1ccc2c(O[C@@H]3C[C@H]4C(=O)N[C@]5(C(=O)NS(=O)(=O)C6(C)CC6)C[C@H]5/C=C\CCCCCNC(=O)N4C3)cc(-c3nc(C(C)C)cs3)nc2c1`, for which the liver/plasma ratio at 6 h was found to be 105.

System in a further data set: not listed separately
Briefly: Ratio of drug level in liver to plasma of Sprague-Dawley rat at 10 mg/kg, po after 8 hrs.
Conditions: not given
`COc1ccc2c(O[C@@H]3C[C@H]4C(=O)N[C@]5(C(=O)NS(=O)(=O)C6CC6)C[C@H]5/C=C\CCCCN(C)C(=O)N4C3)cc(-c3nc(C(C)C)cs3)nc2c1`: the liver/plasma ratio at 8 h stood at 12.
